Shown are actives, neighbours in structure and some others; about 1.8% of the full set was active somewhere.
CHRM4 agonist: human M4 muscarinic receptor agonists, primary screen, CHO-K1 cells, Fluo-8 calcium fluorescence. Muscarinic acetylcholine receptor M4 (Homo sapiens), P08173. CHO-K1 hM4/Gqi5; vehicle 0%, full acetylcholine response 100%. activation, % at 3 µM. 360,000 tested, 0.14% active. AID 624127, 2012;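 active = activation above the run mean over all test wells plus 3 SD, cut at about 32% in these data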;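 note: peak over basal fluorescence ratio per well then scaled between controls; 0% = DMSO wells and 100% = acetylcholine at EC100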
M4 PAM: human M4 muscarinic receptor positive allosteric modulators, primary screen, CHO-K1 cells, Fluo-8 calcium fluorescence; Muscarinic acetylcholine receptor M4 (Homo sapiens), P08173; CHO-K1 hM4/Gqi5, ACh EC20; 0% = ACh EC20, 100% = maximal ACh; activation, % at 3 µM; 360,000 tested, 0.4% active; AID 624126, 2012;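 active = activation above its plate's cutoff, the mean activation of sample wells plus 3 SD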
CHRM4 antagonist: human M4 muscarinic receptor antagonists, primary screen, CHO cells, Fluo-8 calcium fluorescence; Muscarinic acetylcholine receptor M4 (Homo sapiens), P08173; CHO-hM4 cells, ACh EC80; inhibition, % at 3 µM; 360,000 tested, 0.73% active; AID 624125, 2012;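 active = inhibition above its plate's cutoff, the mean inhibition of sample wells plus 3 SD, cut at about 27% in these data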;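 note: 0% = acetylcholine EC80 with DMSO and 100% = DMSO without agonist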
M5 ag: human M5 muscarinic receptor agonists, primary screen, CHO-K1 cells, Fluo-8 calcium fluorescence. Muscarinic acetylcholine receptor M5 (Homo sapiens), P08912. CHO-K1 hM5 cells; 0% DMSO wells, 100% maximal acetylcholine response. activation, % at 3 µM. 360,000 tested, 0.19% active. AID 624037, 2012;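 active = activation above the run's mean over test compounds plus 3 SD, cut at about 23% in these data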;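 note: signal is peak over basal fluorescence ratio across the kinetic read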
Target sequence (P08912 whole entry, looked up): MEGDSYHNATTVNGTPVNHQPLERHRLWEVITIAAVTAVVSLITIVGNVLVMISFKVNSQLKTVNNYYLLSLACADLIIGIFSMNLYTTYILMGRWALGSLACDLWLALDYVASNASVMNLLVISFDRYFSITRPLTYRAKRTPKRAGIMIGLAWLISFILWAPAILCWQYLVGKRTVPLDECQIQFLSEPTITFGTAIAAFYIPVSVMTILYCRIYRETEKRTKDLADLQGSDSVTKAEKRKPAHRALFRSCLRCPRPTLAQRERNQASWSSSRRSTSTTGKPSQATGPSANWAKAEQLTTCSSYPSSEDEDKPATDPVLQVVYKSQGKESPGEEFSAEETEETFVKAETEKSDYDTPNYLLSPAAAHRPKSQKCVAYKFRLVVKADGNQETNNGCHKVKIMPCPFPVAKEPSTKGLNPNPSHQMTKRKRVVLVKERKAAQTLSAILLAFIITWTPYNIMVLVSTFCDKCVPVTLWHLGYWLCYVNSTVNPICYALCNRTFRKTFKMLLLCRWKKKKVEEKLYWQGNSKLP
M5 PAM: human M5 muscarinic receptor positive allosteric modulators, primary screen, CHO-K1 cells, Fluo-8 calcium fluorescence. 360,000 tested, 0.3% active. CHO-K1 hM5, ACh EC20 PAM; 0% = ACh EC20, 100% = ACh EC100. activation, % at 3 µM;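 active = activation above the run cutoff, the mean activation of all test compounds plus 3 SD, cut at about 18% in these data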
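Assay system: CHO-K1 hM5 cells. Also added: acetylcholine at EC20 concentration, added after compound. Dosing: 3 µM, single dose. Times: compound preincubation 140 s before EC20 acetylcholine addition. Signal: Fluo-8 calcium fluorescence. Measure: % activation relative to EC20 and EC100 ACh responses. Repeats: singlicate, one well per test compound.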
M5 antag: human M5 muscarinic receptor antagonists, primary screen, CHO cells, Fluo-8 calcium fluorescence | CHO-hM5 cells, ACh EC80 | inhibition, % at 3 µM | 360,000 tested, 0.59% active | AID 624040, 2012;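 active = inhibition above a per-plate cutoff, the mean of that plate's test compounds plus 3 SD, cut at about 27% in these data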;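 note: 0% = acetylcholine EC80 with DMSO and 100% = DMSO without agonist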
* = called active by the depositor.

SMILES	CHRM4 agonist	M4 PAM	CHRM4 antagonist	M5 ag	M5 PAM	M5 antag
O=C(CCC1CCN(C(=O)CC2=CCCCC2)CC1)NCc1ccc(F)cc1	4	0	4	1	-2	-1
O=C1NCCN1CCNS(=O)(=O)c1ccc(F)c(Cl)c1	1	-4	7	0	3	2
Cc1ccnc(SCC(=O)Nc2sc3c(c2C#N)CCCC3)n1	13	-11	26	2	-16	30*
COc1ccc(NS(=O)(=O)c2ccc(C(=O)N3CCC(C)CC3)cc2)cc1	27	-9	-5	39*	-21	13
CCCCCC(=O)N1C[C@H](n2cc(COC(=O)c3ccccc3)nn2)[C@@H](O)C[C@@H]1c1ccc(OC)cc1	4	0	-15	1	0	-2
Cn1c(=O)c(C(=O)NCC2CCCO2)c(O)c2ccccc21 (stereo not given)	2	18	33*	2	18	9
COc1ccc(Br)c(C(=O)OCC(=O)NC2CCCCCC2)c1	3	6	-6	-3	-11	11
C(=C\c1ccccc1)/CN1CCN(C(c2nnnn2C2CCCC2)C2CC2)CC1 (stereo not given)	0	-4	-4	-8	-4	6
COc1ccc(N2C(=O)c3cccc4cccc(c34)C2=O)cc1	0	-4	1	1	2	9
COCCN(C(=O)CSc1nnc(-c2ccccc2F)o1)c1c(N)n(CC(C)C)c(=O)[nH]c1=O	6	3	5	1	-6	6
OCCOc1nnnn1-c1ccccc1	1	10	1	1	6	-5
Nc1c(Br)cc2oc(-c3ccccc3)nc2c1Br	0	20	-7	-2	2	-11
COCCNC(=S)N1CCC2CC1c1c(Cl)cccc12 (stereo not given)	2	10	-4	-3	0	-4
O=[N+]([O-])c1cccc(/C=N/Nc2nc(NCc3ccccc3)nc(N3CCOCC3)n2)c1O	46*	-11	-1	11	-3	14
COc1cc(C(=O)NNC(=O)COc2ccc(Br)cc2)ccc1OCC(=O)N1CCOCC1	1	9	3	5	6	10
Cc1ccc(-n2nnnc2Sc2ccc(S(=O)(=O)NCCN(C)C)cc2[N+](=O)[O-])cc1	11	-18	34*	-8	-6	2
CCCNC(=O)C1(C)CCCN(Cc2ccc(Oc3ccccc3)cc2)C1 (stereo not given)	0	-7	14	-3	-6	5
CCCCn1cnc2c1c(=O)[nH]c(=O)n2CCCC	2	6	6	-4	19*	-2
CCOC(=O)c1ccc(S(=O)(=O)Nc2cc(S(=O)(=O)Nc3ccc(OC)cc3)ccc2O)cc1	0	6	-6	-3	18*	-5
CCC1(c2ccc(F)cc2)NC(=O)N(CC(=O)N2CCc3ccccc32)C1=O (stereo not given)	32	-2	-10	38*	-8	-1
O=C1CCCCC(=O)[C@H](O)C[C@H](COCc2ccccc2)O1	0	6	0	3	-7	3
COc1ccc(-c2c[n+](CC(=O)N3c4ccccc4Sc4ccccc43)c3n2CCC3)cc1	0	-69	53*	-18	-35	41*
CC(C)c1cc(C(=O)NCc2ccc(F)cc2)c(N)s1	9	2	-6	4	18*	-6
C=C1c2cc(C)ccc2NC(=O)N1c1ccc(C)cc1	0	29*	-1	-1	5	-6
O=C(c1ccccc1)N1CCN=C1SCc1ccc([N+](=O)[O-])cc1	0	-16	29*	-6	-9	4
COCCCN(C(=S)NC(=O)c1ccc(C(C)(C)C)cc1)c1c(N)n(Cc2ccccc2)c(=O)[nH]c1=O	2	27*	-2	-2	-1	6

High-throughput results: PubChem, The Scripps Research Institute Molecular Screening Center
